In one assay the test system is Vibrio anguillarum. Put plainly: Antimicrobial activity against Vibrio anguillarum by well diffusion method. In kind it is functional, organism-based. The method in brief: (§1)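 Agar well diffusion assay against the bacterial test strain; chloromycetin run alongside as positive control. Method follows a cited earlier protocol.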
In the next assay the test system is Edwardsiella tarda. Nature of the assay: Antimicrobial activity against Edwardsiella tarda by well diffusion method. In kind it is functional, organism-based. In short, it runs like this: as §1
The test system of a further assay is Vibrio alginolyticus. Nature of the assay: Antimicrobial activity against Vibrio alginolyticus by well diffusion method. It is filed as functional. The method in brief:
as §1

The test system of another assay is Vibrio parahaemolyticus. Put plainly: Antimicrobial activity against Vibrio parahaemolyticus by well diffusion method. In kind it is functional, organism-based. The method in brief:
as §1

A further assay relates to Vibrio harveyi. Nature of the assay: Antimicrobial activity against Vibrio harveyi by well diffusion method. It is filed as functional, organism-based. In short, it runs like this: as §1
The next assay deals with Aeromonas hydrophila. Put plainly: Antimicrobial activity against Aeromonas hydrophila by well diffusion method. In kind it is functional, organism-based. The method in brief: as §1
A further assay relates to Staphylococcus aureus. Put plainly: Antimicrobial activity against Staphylococcus aureus by well diffusion method. It is filed as functional.
A further assay has as its system Escherichia coli. Put plainly: Antimicrobial activity against Escherichia coli by well diffusion method. In kind it is functional.

Our source for the MIC values is ChEMBL document CHEMBL3608285, “Citrifelins A and B, Citrinin Adducts with a Tetracyclic Framework from Cocultures of Marine-Derived Isolates of Penicillium citrinum and Beauveria felina” (2015).

Values after ≈ are worked out from the molar mass of the structure shown. Active and inactive are the calls of the source. No cut-off for these calls is given here. Numbered stars: 1 amine (or outer) side, 2 acyl side, 3 side chain; on linkers, the order of the positions; unused ones are H or OH. Square brackets hold non-standard residues; d marks the D form. Peptide text beside a SMILES is read from it. X1 = C[C@H]1CCN([*:1])[C@@H]1C(=O)[*:2]; dLac(3-vinyl) = C=CC[C@@H](O)C(=O)O; NMeF = CN[C@@H](Cc1ccccc1)C(=O)O; Hica(2S) = CC(C)C[C@H](O)C(=O)O; NMeV = CN[C@H](C(=O)O)C(C)C; NMeA = CN[C@@H](C)C(=O)O; βAla = NCCC(=O)O

For the molecule `Cc1c2c(c3oc4cc(=O)c(C)c5c-4c(c3c1O)O[C@H](C)[C@H]5C)O[C@H](C)[C@H]2C`, the MIC entry in the assay with Vibrio anguillarum, in the assay with Edwardsiella tarda, in the assay with Vibrio alginolyticus, with Vibrio parahaemolyticus, in the assay on Vibrio harveyi and with Aeromonas hydrophila was “inactive” in each case.
Regarding `CC(C)C[C@@H]1OC(=O)CCNC(=O)[C@H](Cc2ccccc2)N(C)C(=O)[C@H](C(C)C)N(C)C(=O)[C@H](Cc2ccccc2)NC(=O)[C@@H]2[C@@H](C)CCN2C1=O` (cyclo(F[NMeV][NMeF][βAla][Hica(2S)][X1])), the MIC result with Vibrio anguillarum, in the assay with Edwardsiella tarda, in the assay on Vibrio alginolyticus, in the assay with Vibrio parahaemolyticus, in the assay with Vibrio harveyi and with Aeromonas hydrophila was “inactive” in each case.
With `Cc1c(O)cc2c3c1[C@H](C)[C@@H](C)O[C@@H]3C[C@H](c1ccc(O)cc1)O2`, the MIC entry in the assay on Vibrio anguillarum, in the assay on Edwardsiella tarda, in the assay with Vibrio parahaemolyticus, in the assay on Vibrio harveyi and in the assay with Aeromonas hydrophila was “inactive” each time. Besides, the MIC against Vibrio alginolyticus stood at 16 µg/mL (≈ 49 µM); with Staphylococcus aureus it was 8 µg/mL (≈ 24.5 µM); against Escherichia coli, 8 µg/mL (≈ 24.5 µM).
`CC(C)C[C@@H]1OC(=O)CCNC(=O)[C@H](Cc2ccccc2)N(C)C(=O)[C@H](C(C)C)N(C)C(=O)[C@H](Cc2ccccc2)NC(=O)[C@@H]2CCCN2C1=O` (cyclo(F[NMeV][NMeF][βAla][Hica(2S)]P)): the MIC entry in the assay on Vibrio anguillarum, with Edwardsiella tarda, in the assay with Vibrio alginolyticus, with Vibrio parahaemolyticus, in the assay on Vibrio harveyi and in the assay with Aeromonas hydrophila was “inactive” in each case.
With `C=CC[C@H]1OC(=O)CCNC(=O)[C@H](C)N(C)C(=O)[C@H](C(C)C)N(C)C(=O)[C@H]([C@@H](C)CC)NC(=O)[C@@H]2[C@@H](C)CCN2C1=O` (cyclo(I[NMeV][NMeA][βAla][dLac(3-vinyl)][X1])), the MIC entry with Vibrio anguillarum, in the assay on Edwardsiella tarda, in the assay on Vibrio alginolyticus, in the assay on Vibrio parahaemolyticus, in the assay with Vibrio harveyi and in the assay with Aeromonas hydrophila was “inactive” throughout.
As to `COc1cc([C@H]2C[C@H]3O[C@H](C)[C@@H](C)c4c(C)c(O)cc(c43)O2)ccc1O`, the MIC result with Vibrio anguillarum, with Edwardsiella tarda, in the assay on Vibrio parahaemolyticus, in the assay on Vibrio harveyi and in the assay with Aeromonas hydrophila was “inactive” each time. For the same molecule, the results for the minimum inhibitory concentration (MIC) against Vibrio alginolyticus, in the assay with Staphylococcus aureus and in the assay with Escherichia coli were 16 µg/mL (≈ 44.9 µM), 4 µg/mL (≈ 11.2 µM) and 2 µg/mL (≈ 5.61 µM), respectively.
Turning to `C=CC[C@H]1OC(=O)CCNC(=O)[C@H](C)N(C)C(=O)[C@H](C(C)C)N(C)C(=O)[C@H]([C@@H](C)CC)NC(=O)[C@@H]2CCCN2C1=O` (cyclo([dLac(3-vinyl)]PI[NMeV][NMeA][βAla])), the MIC result in the assay with Vibrio anguillarum, with Edwardsiella tarda, in the assay on Vibrio alginolyticus, in the assay on Vibrio parahaemolyticus, in the assay with Vibrio harveyi and in the assay on Aeromonas hydrophila was “inactive” in each case.
On to `Cc1c(O)c(C(=O)O)c(O)c2c1[C@H](C)[C@@H](C)OC2=O`, for which the MIC result in the assay on Vibrio anguillarum, in the assay on Edwardsiella tarda, with Vibrio alginolyticus, in the assay with Vibrio parahaemolyticus, in the assay on Vibrio harveyi and in the assay on Aeromonas hydrophila was “inactive” throughout.
In the case of `Cc1c(O)cc(O)c2c1[C@H](C)[C@@H](C)OC2=O`, the MIC result with Vibrio anguillarum, in the assay with Edwardsiella tarda, in the assay on Vibrio parahaemolyticus, with Vibrio harveyi and with Aeromonas hydrophila was “inactive” in each case. For the same molecule, in the assay with Vibrio alginolyticus, the MIC is 8 µg/mL (≈ 36 µM).
